Test results from ChEMBL document CHEMBL1765057, “Pyrazolo[4,3-d]pyrimidine bioisostere of roscovitine: evaluation of a novel selective inhibitor of cyclin-dependent kinases with antiproliferative activity” (J Med Chem, 2011).
Activity calls are given as the source filed them. The calls are words filed in the database; no cut-off is given here.

Key:
RPMI-8226 [1] = test: Induction of apoptosis in human RPMI8226 cells assessed as increase in caspase3 activation after 24 hrs by immunoblot analysis; format: functional, cell-based
RPMI-8226 [2] = test: Induction of apoptosis in human RPMI8226 cells assessed as induction of PARP cleavage after 24 hrs by immunoblot analysis; format: functional, cell-based
Outline: (§1)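 RPMI-8226 cells were treated continuously for 24 h, and total lysates were made in Laemmli buffer, run on SDS-PAGE and blotted to nitrocellulose. Loading was checked with Ponceau-S. Membranes were blocked in milk or BSA, probed overnight at 4 °C with antibodies to PARP, caspase-3 and Mcl-1, then peroxidase secondary (1:2000), with ECL detection.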

[3] = molecular target: Cellular tumor antigen p53 (Homo sapiens) (UniProt P04637); test: Induction of p53-dependent transcriptional activity in human ARN8 cells assessed as beta-galactosidase activity after 24 hrs by immunofluorescence assay; format: cell-based
Sequence of Cellular tumor antigen p53 (Homo sapiens) (P04637 whole entry, looked up): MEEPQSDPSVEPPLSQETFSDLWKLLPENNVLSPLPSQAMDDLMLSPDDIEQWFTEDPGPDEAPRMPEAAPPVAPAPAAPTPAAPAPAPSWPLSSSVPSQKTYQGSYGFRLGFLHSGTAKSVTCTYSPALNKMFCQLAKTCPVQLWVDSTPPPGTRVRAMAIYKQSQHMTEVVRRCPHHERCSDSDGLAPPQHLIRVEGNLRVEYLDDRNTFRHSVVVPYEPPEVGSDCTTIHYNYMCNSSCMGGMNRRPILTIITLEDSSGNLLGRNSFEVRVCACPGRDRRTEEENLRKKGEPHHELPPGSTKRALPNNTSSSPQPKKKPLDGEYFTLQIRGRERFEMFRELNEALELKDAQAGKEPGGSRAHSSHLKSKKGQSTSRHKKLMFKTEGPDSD
Outline: (§2)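 ARN8 melanoma cells stably carrying the p53-responsive pRGCΔfoslacZ reporter were exposed to inhibitors for 24 h, permeabilized with 0.3% Triton X-100 for 15 min, and given MUG substrate (final 80 μM). Fluorescence was read at 355/460 nm after 1 h. Data are mean ± SD of three independent experiments.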

RPMI-8226 [4] = test: Induction of apoptosis in human RPMI8226 cells assessed as down-regulation of Mcl-1 after 24 hrs by immunoblot analysis; format: functional, cell-based; outline: as §1
MCF7 = test: Cell cycle arrest in human MCF7 cells assessed as accumulation at G2/M phase after 24 hrs using propidium iodide and BrdU staining by flow cytometry; format: functional, cell-based
Outline: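 Subconfluent MCF-7 cells were treated for 24 h at a range of concentrations. They were pulse-labelled with 10 μM BrdU for 30 min at 37 °C, then trypsinized and fixed in ice-cold 70% ethanol. DNA was denatured in 2 M HCl and neutralized with borate. Cells were stained with fluorescein anti-BrdU and with propidium iodide plus RNase A, then analysed by flow cytometry at 488 nm.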

[5] = molecular target: Cellular tumor antigen p53 (Homo sapiens) (UniProt P04637); test: Induction of p53-dependent transcriptional activity in human ARN8 cells assessed as beta-galactosidase activity at 10 to 20 uM after 24 hrs by immunofluorescence assay; format: cell-based; outline: as §2
[6] = molecular target: Cyclin-dependent kinase 5/CDK5 activator 1 (Homo sapiens) (UniProt Q00535+Q15078); details: at 10 µM
Sequence of Cyclin-dependent kinase 5/CDK5 activator 1 (Homo sapiens) (Q00535 whole entry): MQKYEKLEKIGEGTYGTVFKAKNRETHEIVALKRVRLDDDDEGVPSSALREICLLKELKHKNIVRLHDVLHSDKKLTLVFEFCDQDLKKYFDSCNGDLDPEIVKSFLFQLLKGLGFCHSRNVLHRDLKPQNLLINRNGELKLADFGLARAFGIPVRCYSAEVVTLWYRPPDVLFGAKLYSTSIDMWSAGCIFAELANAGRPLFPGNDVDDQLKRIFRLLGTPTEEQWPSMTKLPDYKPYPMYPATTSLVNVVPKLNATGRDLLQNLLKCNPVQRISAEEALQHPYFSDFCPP
Sequence of Cyclin-dependent kinase 5/CDK5 activator 1 (Homo sapiens) (Q15078 99-307 partner limits assumed): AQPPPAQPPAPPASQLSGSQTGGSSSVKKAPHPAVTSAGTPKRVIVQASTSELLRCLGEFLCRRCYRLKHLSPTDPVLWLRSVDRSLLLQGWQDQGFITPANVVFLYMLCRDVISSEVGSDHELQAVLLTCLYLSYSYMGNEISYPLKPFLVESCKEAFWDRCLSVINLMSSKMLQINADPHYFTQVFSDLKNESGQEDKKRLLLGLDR

U-266 = test: Induction of apoptosis in human U266 cells at 10 uM after 24 hrs; format: functional, cell-based
RPMI-8226 [7] = test: Cell cycle arrest in human RPMI8226 cells assessed as accumulation at G1 phase after 24 hrs using propidium iodide and BrdU staining by flow cytometry; format: functional, cell-based
Outline: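 Subconfluent cells treated 24 h at varying concentrations, pulsed with 10 μM BrdU for 30 min at 37 °C, then trypsinized, fixed in ice-cold 70% ethanol and DNA denatured in 2 M HCl. After staining with fluorescein anti-BrdU (1:50), propidium iodide (0.1 mg/mL) and RNase A (0.5 mg/mL), cells were read by flow cytometry with a 488 nm laser.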

[8] = molecular target: Casein kinase I isoform alpha (Homo sapiens) (UniProt P48729); test: Inhibition of human recombinant CK1 at 10 uM
Sequence of Casein kinase I isoform alpha (Homo sapiens) (P48729 2-337 limits assumed): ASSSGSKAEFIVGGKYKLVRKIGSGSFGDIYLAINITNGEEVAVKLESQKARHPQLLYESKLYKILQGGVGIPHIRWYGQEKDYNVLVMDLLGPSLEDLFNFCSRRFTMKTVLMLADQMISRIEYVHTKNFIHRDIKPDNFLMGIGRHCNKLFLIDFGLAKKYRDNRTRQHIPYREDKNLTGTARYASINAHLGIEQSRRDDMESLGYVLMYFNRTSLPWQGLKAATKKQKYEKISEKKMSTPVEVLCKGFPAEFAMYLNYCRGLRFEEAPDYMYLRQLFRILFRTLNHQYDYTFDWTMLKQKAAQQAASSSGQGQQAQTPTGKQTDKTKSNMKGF

[9] = molecular target: T1, Retinoblastoma-associated protein (Homo sapiens) (UniProt P06400); test: Inhibition of retinoblastoma protein in human MCF7 cells assessed as reduction of cyclin E level at 2.5 to 40 uM after 24 hrs by immunoblotting; format: cell-based
T1 sequence (whole entry): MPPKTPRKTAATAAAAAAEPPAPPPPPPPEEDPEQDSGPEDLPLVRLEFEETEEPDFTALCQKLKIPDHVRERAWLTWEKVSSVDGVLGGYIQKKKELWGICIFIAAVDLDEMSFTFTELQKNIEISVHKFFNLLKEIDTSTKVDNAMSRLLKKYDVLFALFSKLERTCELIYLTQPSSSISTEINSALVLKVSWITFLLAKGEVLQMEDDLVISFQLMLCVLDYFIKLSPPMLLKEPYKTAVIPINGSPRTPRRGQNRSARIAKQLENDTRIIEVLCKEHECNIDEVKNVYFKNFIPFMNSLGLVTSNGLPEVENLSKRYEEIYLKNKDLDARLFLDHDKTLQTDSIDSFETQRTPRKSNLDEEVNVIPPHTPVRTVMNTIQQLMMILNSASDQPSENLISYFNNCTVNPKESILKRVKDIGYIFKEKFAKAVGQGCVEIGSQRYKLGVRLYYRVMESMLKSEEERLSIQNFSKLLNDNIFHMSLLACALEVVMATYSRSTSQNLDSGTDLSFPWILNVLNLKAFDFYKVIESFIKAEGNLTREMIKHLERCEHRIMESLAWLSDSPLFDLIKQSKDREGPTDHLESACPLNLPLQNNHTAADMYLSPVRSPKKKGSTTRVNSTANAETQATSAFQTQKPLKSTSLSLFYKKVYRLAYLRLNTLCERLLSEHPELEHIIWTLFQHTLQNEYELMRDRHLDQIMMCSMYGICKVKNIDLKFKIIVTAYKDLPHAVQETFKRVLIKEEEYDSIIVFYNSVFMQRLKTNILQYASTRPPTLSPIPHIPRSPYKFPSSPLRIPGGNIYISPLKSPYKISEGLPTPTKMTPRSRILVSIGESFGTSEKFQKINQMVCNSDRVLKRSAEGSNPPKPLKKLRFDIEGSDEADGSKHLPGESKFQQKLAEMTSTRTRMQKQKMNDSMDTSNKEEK
Outline: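 Asynchronous, exponentially growing MCF-7 cells were exposed 24 h to a range of concentrations. Total lysates were made in Laemmli buffer, run on SDS-PAGE and blotted to nitrocellulose. Membranes were probed overnight at 4 °C with specific or phosphospecific antibodies (pRb S249/T252, S780, S795, S807/811), with tubulin as loading control and ECL detection.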

[10] = molecular target: Cellular tumor antigen p53 (Homo sapiens) (UniProt P04637); test: Induction of p53-dependent transcriptional activity in human MCF7 cells assessed as increase of p21 WAF1 level at 10 uM after 24 hrs by immunofluorescence assay; format: cell-based; details: in the assay text read “by immunoblotting analysis” for “by immunofluorescence assay”
Outline: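 MCF-7 cells were exposed 24 h to 10 μM. Total lysates were made in Laemmli buffer, run on SDS-PAGE and blotted to nitrocellulose, then probed with antibodies to p53, p21WAF1 and Mdm-2, with peroxidase secondary and ECL detection.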

HL-60 = test: Cytotoxicity against human HL60 cells after 72 hrs by fluoroskan ascent microplate reader analysis; format: functional, cell-based; details: HL-60, 72 h
Outline: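 Cells were grown in DMEM with 10% FCS and 4 mM glutamine at 37 °C under CO2, then plated at densities suited to each line. Compounds were added as 3-fold dilutions in triplicate for 72 h.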

## CC[C@H](CO)Nc1nc(NCc2ccccc2)c2[nH]nc(C(C)C)c2n1
RPMI-8226 [1]
  Activity: Active
RPMI-8226 [2]
  Activity: Active
[3]
  Activity: Dose-dependent effect
RPMI-8226 [4]
  Activity: Active
MCF7
  Activity: Active
[5]
  Activity: Active
[6]
  inhibition: 95%
U-266
  Activity: Active
RPMI-8226 [7]
  Activity: Active
[8]
  inhibition: 7%
[9]
  inhibition: inactive
[10]
  Activity: Active
HL-60
  IC50: 7.1 µM
